Common to all, as to assay type: binding
For one test, the system named is pPorA-C24. The note with it: subconductance pores; R6 1 µM cis; R9 0.5 µM; 150 mM KCl, pH 7.4.
The next test has as its system gpPorA. The test is described as follows: Single-channel recording of peptide interaction/translocation with gpPorA. The following applies: for discrimination of R4 and R9 in competitive blocking: R4 10 µM, cis and R9 100 nM, 150 mM KCl.
A further test relates to pPorA-A24. The test is described as follows: Single-channel recording of peptide interaction with pPorA-A24. Put shortly:
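Single pores in planar lipid bilayers formed on an aperture prepainted with hexadecane in n-pentane (5 mg mL−1). Test peptide added to the cis side in 0.15 M KCl, 10 mM HEPES, pH 7.4, recorded at −5 and −20 mV. Current was digitally filtered at 4 and 7 kHz with an 8-pole Bessel filter. τoff came from dwell-time histograms.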

In another test the test system is pPorA-K24. The test is described as follows: Single-channel recording of peptide interaction with pPorA-K24. The note with it: for ion current blockages: cis, 0.15 M KCl, pH 7.4.
Where [1] appears, read: 0.5 μM, cis, negative voltages, 0.15 M KCl, pH 7.4.
Setting [2] is: 0.5 μM, trans, +10 mV to +35 mV, 0.15 M KCl, pH 7.4.

Experimental findings from paper PMC8178987 (Chemical Science, 2020) are described below.

As for hexaarginine [R6], the “ion current blockages” value is “combination of strong and weak ion current blockages” in the test with pPorA-C24; “time-resolved ion current blockages” in the test with gpPorA (0.5 μM, trans, 0.15 M KCl, pH 7.4). Further, the “blockage events” value in the test with gpPorA (0.5 μM, cis, above −25 mV, 0.15 M KCl, pH 7.4) is recorded as “not resolved accurately”; with gpPorA (0.5 μM, cis, higher positive voltages, 0.15 M KCl, pH 7.4) it was “no blockage events were observed”. Further, the “ion current blockage (block)” value in the test on gpPorA (setting [1]) is 100%. Further, the “frequency of blockage events” value in the test on gpPorA (0.5 μM, cis, −5 mV to −25 mV, 0.15 M KCl, pH 7.4) is reported as “decreased with an increase in the voltage”. In addition, the “asymmetry in peptide binding/translocation between cis and trans sides” value in the test with gpPorA (0.5 μM, 0.15 M KCl, pH 7.4) is “no significant asymmetry”. Further, the Kd on gpPorA (read-out: KDcis, cis, −10 mV, 0.15 M KCl, pH 7.4) was 5.19 µM.
For nonaarginine [R9], the “ion current blockages” value in the test with pPorA-C24 was “combination of strong and weak ion current blockages”; in the test with gpPorA (0.5 μM, cis, above +40 mV, 0.15 M KCl, pH 7.4), “less frequent ion current blockages”; with gpPorA (0.5 μM, cis, pH 7.4, 0.15 M KCl, compared with pH 4.5), “voltage-dependent well-defined ion current blockages”; in the test with gpPorA (0.5 μM, cis, −5 mV, −10 mV and −15 mV, pH 4.5, citrate buffer, 0.15 M KCl), “short-lived, less frequent ion current blockages”; in the test with gpPorA (0.5 μM, cis, −20 mV and −25 mV, pH 4.5, citrate buffer, 0.15 M KCl) it was “no prominent blockage events”; in the test with gpPorA (1 μM, cis, added after D9 to the same pores, 0.15 M KCl, pH 7.4) it was “voltage-dependent intense blockage events”. For the same substance, the “ion current blockages” value with gpPorA (100 μM, cis, −20 mV, −30 mV and −50 mV, 1 M KCl, pH 7.4) is “less frequent to unresolved ion current blockages”; in the test with pPorA-A24 (0.5 μM, cis, −5 mV to −20 mV, 0.15 M KCl, pH 7.4), “ion current blockages exclusively at negative voltages”. In the test with gpPorA (0.5 μM, cis, above −40 mV, 0.15 M KCl, pH 7.4), the “frequency of ion current blockages” value is listed as “considerably reduced”. Besides, the “ion current blockage (block)” value with gpPorA (setting [1]) is listed as 100%; in the test with gpPorA (setting [2]), 100%; in the test with gpPorA (100 μM, cis, −10 mV, 1 M KCl, pH 7.4), about 70%. The “pore state on peptide addition” value with gpPorA (0.5 μM, cis, −5 mV, 0.15 M KCl, pH 7.4) is on record as “predominantly remained closed”. Moreover, the “voltage dependence of kon and koff” value with gpPorA (0.5 μM, cis, −10 mV to −35 mV, 0.15 M KCl, pH 7.4) is “increased with the voltage”; with gpPorA (setting [2]), “an increase in the kon and koff”. In addition, the τoff in the test on gpPorA (0.5 μM, trans, +10 mV, 0.15 M KCl, 10 mM HEPES, pH 7.4, n = 3) was 35 ± 3 ms; in the test with gpPorA (100 μM, cis, −10 mV, 1 M KCl, 10 mM HEPES, pH 7.4, n = 3), 0.14 ± 0.02 ms. In addition, in the test on gpPorA (0.5 μM, trans, negative voltages, 0.15 M KCl, pH 7.4), the “ion current blockages against the electrophoretic pulling” value is on record as “ion current blockages against the electrophoretic pulling was observed”. For the same substance, the “asymmetry in peptide binding/translocation between cis and trans sides” value with gpPorA (0.5 μM, 0.15 M KCl, pH 7.4) is on record as “well-defined asymmetry”. For the same substance, the “discrimination of R4 and R9 in competitive blocking” value with gpPorA (cis, −20 mV and −25 mV, pH 7.4) is “discriminated based on τoff”. Also, in the test with pPorA-A24 (directly formed pPorA compared to self-assembled gpPorA), the “binding affinity” value is “less affinity”.
nonaaspartate [D9]: the “ion current blockages” value in the test on gpPorA (100 μM, cis, different peptide concentrations and voltages, 0.15 M KCl, pH 7.4) is listed as “did not produce any ion current blockages”; in the test on pPorA-K24 (0.5 μM), “did not produce defined ion current blockages”; with pPorA-K24 (10 μM, +50 mV), “very short, less frequent ion current blockage”; with pPorA-K24 (10 μM, negative voltages), “no ion current blockages were observed”. Also, the “binding affinity” value with pPorA-K24 (compared with R9 binding to cation-selective gpPorA (C24)) is listed as “weak D9 peptide binding”.
For tetraarginine [R4], in the test on gpPorA (10 μM, cis/trans, 0.15 M KCl, pH 7.4), the “binding to pore” value was “weak electrostatic binding”. Besides, the “frequency of the blockage events” value with gpPorA (10 μM, cis, negative voltages to −75 mV, 0.15 M KCl, pH 7.4) is recorded as “increased with the voltage”. Also, the “ion current blockages” value with gpPorA (10 μM, cis, positive voltages, 0.15 M KCl, pH 7.4) is on record as “No peptide-induced ion current blockages were detected”; in the test on gpPorA (10 μM, cis, −25 mV, 0.15 M KCl, pH 7.4), “occasional ion current blockages”; in the test with gpPorA (10 μM, trans, higher positive voltages, 0.15 M KCl, pH 7.4), “short, less frequent blockage events”. Also, in the test on gpPorA (10 μM, cis, −75 mV, 0.15 M KCl, 10 mM HEPES, pH 7.4, n = 3), the “τoff (mean dwell time of blocking)” value was 165 ± 15 μs. In addition, the “discrimination of R4 and R9 in competitive blocking” value in the test on gpPorA (cis, −20 mV and −25 mV, pH 7.4) is given as “discriminated based on τoff”.
